Experimental findings from ChEMBL document CHEMBL1914310, “Microbial transformations of diosgenin by the white-rot basidiomycete Coriolus versicolor” (2011) are described below.

Assay [1] concerns U-87MG ATCC. The experiment in a line: Cytotoxicity against human U87 cells after 48 hrs by XTT assay. The class given is functional, cell-based. A digest of the protocol: (§1)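 U87 glioma cells kept in ATCC-recommended medium with 10% FBS at 37 °C, 5% CO2. Seeded at 1000 cells/well, exposed to compounds for 48 h. XTT added, then plates held another 4 h at 37 °C. Viability read colorimetrically per the kit protocol; inhibition taken at 100 μM.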
(Formazan colour is commonly taken as a measure of viable cells.)

Assay [2] deals with HEK293. The experiment in a line: Inhibition of human NF-kappaB in HEK cells by luciferase reporter gene assay. Format: cell-based. A digest of the protocol:
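HEK293 cells with a chromosomally integrated luciferase reporter under an NF-κB response element. Pathway activation induced by human tumor necrosis factor. After incubation, treated cells were lysed in reporter lysis buffer. Luciferase light output was read on a luminometer.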
On the technique in general: In a reporter assay the amount or activity of a reporter protein is the signal.

Assay [3] in a line: Cytotoxicity against human U87 cells assessed as growth inhibition at 100 uM after 48 hrs by XTT assay. The class given is functional, U-87MG ATCC. The conditions noted are these: U-87 MG, read-out: GI. In a few lines: as §1

Calls of active or inactive are those of the source. The calls are words filed in the database; no cut-off is given here.

Turning to `C[C@@H]1CC[C@@]2(OC1)O[C@H]1C[C@H]3[C@@H]4[C@@H](O)C=C5C[C@@H](O)CC[C@]5(C)[C@H]4C[C@@H](O)[C@]3(C)[C@H]1[C@@H]2CO`, the result in assay [1] was inactive. For the same compound, the inhibition result in assay [2] was “inactive”. For the compound `C[C@@H]1CC[C@@]2(OC1)O[C@H]1C[C@H]3[C@@H]4CC[C@H]5C[C@@H](O)CC[C@]5(C)[C@H]4CC[C@]3(C)[C@H]1[C@@H]2C`, in assay [2], the inhibition result was “inactive”. Regarding `C[C@@H]1CC[C@@]2(OC1)O[C@H]1C[C@H]3[C@@H]4[C@@H](O)C=C5C[C@@H](O)CC[C@]5(C)[C@H]4CC[C@]3(C)[C@H]1[C@@H]2C`, the outcome in assay [1] was inactive. In addition, the inhibition entry in assay [2] is “inactive”. For the compound `C[C@@H]1CC[C@@]2(OC1)O[C@H]1C[C@H]3[C@@H]4[C@@H](O)C=C5C[C@@H](O)CC[C@]5(C)[C@H]4CC[C@]3(C)[C@H]1[C@@H]2CO`, in assay [1], the outcome was inactive. For the same compound, in assay [3], the inhibition of growth at 100 µM was 28.2%. Further, the inhibition entry in assay [2] is “inactive”. As to `C[C@@H]1CC[C@@]2(OC1)O[C@H]1C[C@H]3[C@@H]4CC=C5C[C@@H](O)CC[C@]5(C)[C@H]4CC[C@]3(C)[C@H]1[C@@H]2C`, the inhibition entry in assay [2] is “inactive”. For the compound `C[C@@H]1CC[C@@]2(OC1)O[C@H]1C[C@H]3[C@@H]4[C@@H](O)C=C5C[C@@H](O)CC[C@]5(C)[C@H]4C[C@@H](O)[C@]3(C)[C@H]1[C@@H]2C`, the outcome in assay [1] was inactive. In assay [2], the inhibition result is “inactive”. Regarding `C[C@@H]1CC[C@@]2(OC1)O[C@H]1C[C@H]3[C@@H]4CCC5=CC(=O)CC[C@]5(C)[C@H]4CC[C@]3(C)[C@H]1[C@@H]2C`, the outcome in assay [1] was inactive. The inhibition result in assay [2] was “inactive”. For `C[C@@H]1CC[C@@]2(OC1)O[C@H]1[C@H](O)[C@H]3[C@@H]4[C@H](O)C=C5C[C@@H](O)CC[C@]5(C)[C@H]4CC[C@]3(C)[C@H]1[C@@H]2CO`, the outcome in assay [1] was inactive. In addition, in assay [2], the inhibition result is “inactive”. Regarding `C[C@@H]1CC[C@@]2(OC1)O[C@H]1C[C@H]3[C@H]4[C@H]([C@H](O)C[C@]3(C)[C@H]1[C@@H]2CO)[C@@]1(C)CC[C@H](O)CC1=C[C@@H]4O`, the inhibition entry in assay [2] was “inactive”. Take `CC(=O)O[C@H]1CC[C@@]2(C)C(=CC[C@H]3[C@@H]4C[C@@H]5O[C@]6(CC[C@@H](C)CO6)[C@@H](C)[C@@H]5[C@@]4(C)CC[C@@H]32)C1`: in assay [1], the outcome was inactive. The inhibition entry in assay [2] was “inactive”.

For the compound `C[C@@H]1CC[C@@]2(OC1)O[C@H]1C[C@H]3[C@@H]4[C@H](O)C=C5C[C@@H](O)CC[C@]5(C)[C@H]4C[C@@H](O)[C@]3(C)[C@H]1[C@@H]2CO`, the inhibition result in assay [2] is “inactive”.
